Measured values: PMC9305210 (British Journal of Clinical Pharmacology, 2022)

Assay: Safety and tolerability
Format: in vivo, human
Details: for tolerability: 100‐400 mg/day for up to 14 days, healthy subjects; for TEAE leading to discontinuation: one subject
Outline: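 Randomized, double-blind, placebo-controlled; cohorts of 8 (6:2) healthy adults given oral solution daily for a planned 14 days after ≥8 h fast, confined on site days −3 to 15 plus 1 follow-up day. Monitoring covered AEs, physical examination, BMI, vital signs, ECG and clinical laboratory tests. Subjects with ≥1 treatment-emergent AE counted across all subjects receiving at least one dose.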

[1] = Soticlestat total, n = 30, listed as soticlestat

O=C(c1cccnc1-c1ccncc1)N1CCC(O)(Cc2ccccc2)CC1 [Soticlestat, soticlestat]
Number of subjects (%) with SAEs (100 mg QD, n = 6): 0
Number of subjects (%) with TEAEs (100 mg QD, n = 6): 0
Number of subjects (%) with TEAEs: Leading to discontinuation (100 mg QD, n = 6): 0
Number of subjects (%) with TEAEs: Mild (100 mg QD, n = 6): 0
Number of subjects (%) with TEAEs: Moderate (100 mg QD, n = 6): 0
Number of subjects (%) with TEAEs: Not related (100 mg QD, n = 6): 0
Number of subjects (%) with TEAEs: Related (100 mg QD, n = 6): 0
Number of subjects (%) with TEAEs: Severe (100 mg QD, n = 6): 0
Number of subjects (%): Deaths (100 mg QD, n = 6): 0
Number of subjects (%) with SAEs (300 mg BID, n = 6): 0
Number of subjects (%) with TEAEs (300 mg BID, n = 6): 5 (83.3)
Number of subjects (%) with TEAEs: Leading to discontinuation (300 mg BID, n = 6): 1 (16.7)
Number of subjects (%) with TEAEs: Mild (300 mg BID, n = 6): 5 (83.3)
Number of subjects (%) with TEAEs: Moderate (300 mg BID, n = 6): 0
Number of subjects (%) with TEAEs: Not related (300 mg BID, n = 6): 0
Number of subjects (%) with TEAEs: Related (300 mg BID, n = 6): 5 (83.3)
Number of subjects (%) with TEAEs: Severe (300 mg BID, n = 6): 0
Number of subjects (%): Deaths (300 mg BID, n = 6): 0
Number of subjects (%) with SAEs (300 mg QD, n = 6): 0
Number of subjects (%) with TEAEs (300 mg QD, n = 6): 1 (16.7)
Number of subjects (%) with TEAEs: Leading to discontinuation (300 mg QD, n = 6): 0
Number of subjects (%) with TEAEs: Mild (300 mg QD, n = 6): 1 (16.7)
Number of subjects (%) with TEAEs: Moderate (300 mg QD, n = 6): 0
Number of subjects (%) with TEAEs: Not related (300 mg QD, n = 6): 0
Number of subjects (%) with TEAEs: Related (300 mg QD, n = 6): 1 (16.7)
Number of subjects (%) with TEAEs: Severe (300 mg QD, n = 6): 0
Number of subjects (%): Deaths (300 mg QD, n = 6): 0
Number of subjects (%) with SAEs (400 mg QD, n = 6): 0
Number of subjects (%) with TEAEs (400 mg QD, n = 6): 5 (83.3)
Number of subjects (%) with TEAEs: Leading to discontinuation (400 mg QD, n = 6): 0
Number of subjects (%) with TEAEs: Mild (400 mg QD, n = 6): 4 (66.7)
Number of subjects (%) with TEAEs: Moderate (400 mg QD, n = 6): 1 (16.7)
Number of subjects (%) with TEAEs: Not related (400 mg QD, n = 6): 1 (16.7)
Number of subjects (%) with TEAEs: Related (400 mg QD, n = 6): 4 (66.7)
Number of subjects (%) with TEAEs: Severe (400 mg QD, n = 6): 0
Number of subjects (%): Deaths (400 mg QD, n = 6): 0
Number of subjects (%) with SAEs (600 mg QD, n = 6): 0
Number of subjects (%) with TEAEs (600 mg QD, n = 6): 3 (50.0)
Number of subjects (%) with TEAEs: Leading to discontinuation (600 mg QD, n = 6): 1 (16.7)
Number of subjects (%) with TEAEs: Mild (600 mg QD, n = 6): 2 (33.3)
Number of subjects (%) with TEAEs: Moderate (600 mg QD, n = 6): 0
Number of subjects (%) with TEAEs: Not related (600 mg QD, n = 6): 0
Number of subjects (%) with TEAEs: Related (600 mg QD, n = 6): 3 (50.0)
Number of subjects (%) with TEAEs: Severe (600 mg QD, n = 6): 1 (16.7)
Number of subjects (%): Deaths (600 mg QD, n = 6): 0
tolerability: generally well tolerated
tolerability (listed as soticlestat): well tolerated in most healthy subjects up to 400 mg daily
Number of subjects (%) with SAEs (Soticlestat total, n = 30): 0
Number of subjects (%) with TEAEs (Soticlestat total, n = 30): 14 (46.7)
Number of subjects (%) with TEAEs: Leading to discontinuation (Soticlestat total, n = 30): 2 (6.7)
Number of subjects (%) with TEAEs: Mild (Soticlestat total, n = 30): 12 (40.0)
Number of subjects (%) with TEAEs: Moderate (Soticlestat total, n = 30): 1 (3.3)
Number of subjects (%) with TEAEs: Not related (Soticlestat total, n = 30): 1 (3.3)
Number of subjects (%) with TEAEs: Related (Soticlestat total, n = 30): 13 (43.3)
Number of subjects (%) with TEAEs: Severe (Soticlestat total, n = 30): 1 (3.3)
Number of subjects (%): Deaths (Soticlestat total, n = 30): 0
Number of subjects (%) with TEAEs [1]: 14
Number of subjects (%) with TEAEs: Related [1]: 13
clinical laboratory (including hormones), vital signs, physical examination, eye examination or electrocardiographic findings (all doses): No clinically significant findings
liver function test results (all doses): No subjects had abnormal liver function test results
number of TEAE events considered related to soticlestat (all doses): 31
proportion of TEAEs transient and mild in intensity (all doses): 91%
serious AEs (all doses): No serious AEs were reported
proportion of TEAEs transient and mild in intensity (all doses, listed as soticlestat): over 90%
outcome of TEAEs (before study exit on day 15): reversible and resolved without treatment
TEAE leading to discontinuation (300 mg BID (cohort 3), study day 9): mild event of confusional state
TEAE leading to discontinuation (600 mg QD (cohort 4), study day 10): severe event of acute psychosis
total number of TEAEs reported (subjects administered soticlestat, all doses): 45
